Source: ChEMBL document CHEMBL4706728, “Discovery of a Highly Selective and Potent TRPC3 Inhibitor with High Metabolic Stability and Low Toxicity” (ACS Med Chem Lett, 2021)
Active and inactive are the calls of the source. The rule behind the calls is not given here.

Columns and labels:
[1] = biological target: T1, Short transient receptor potential channel 7 (Homo sapiens) (UniProt Q9HCX4); test: Inhibition of human TRPC7 expressed in HEK293 cells assessed as inhibition of GSK170-induced current at 10 uM by whole cell patch-clamp method; type: cell-based
T1 sequence (whole entry): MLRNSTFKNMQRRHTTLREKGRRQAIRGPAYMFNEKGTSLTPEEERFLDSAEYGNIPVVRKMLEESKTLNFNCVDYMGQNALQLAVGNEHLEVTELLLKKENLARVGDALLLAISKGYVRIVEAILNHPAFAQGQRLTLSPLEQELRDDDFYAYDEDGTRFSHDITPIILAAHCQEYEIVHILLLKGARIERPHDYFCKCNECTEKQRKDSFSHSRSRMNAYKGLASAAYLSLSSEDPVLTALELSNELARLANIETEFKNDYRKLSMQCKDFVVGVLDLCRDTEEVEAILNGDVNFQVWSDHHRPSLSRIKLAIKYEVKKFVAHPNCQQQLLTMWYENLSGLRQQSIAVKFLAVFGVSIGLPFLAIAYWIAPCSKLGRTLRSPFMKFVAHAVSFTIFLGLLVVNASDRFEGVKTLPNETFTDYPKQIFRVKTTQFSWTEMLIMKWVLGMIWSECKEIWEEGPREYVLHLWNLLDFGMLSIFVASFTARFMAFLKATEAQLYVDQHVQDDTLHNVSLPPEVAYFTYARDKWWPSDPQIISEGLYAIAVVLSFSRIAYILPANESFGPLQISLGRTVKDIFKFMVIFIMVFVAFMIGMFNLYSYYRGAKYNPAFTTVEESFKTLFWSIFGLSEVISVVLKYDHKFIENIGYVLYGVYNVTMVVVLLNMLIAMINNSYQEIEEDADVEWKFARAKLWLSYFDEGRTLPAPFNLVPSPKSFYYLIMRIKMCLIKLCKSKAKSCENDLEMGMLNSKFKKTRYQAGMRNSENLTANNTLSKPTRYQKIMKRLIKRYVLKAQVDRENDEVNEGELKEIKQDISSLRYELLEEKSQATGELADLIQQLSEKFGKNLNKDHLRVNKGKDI
Procedure, shortened: (§1)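 TRP channels overexpressed in HEK293 cells (hTRPA1, rTRPV1, rTRPV4, mouse TRPC6, hTRPC7, hTRPM8). Whole-cell patch clamp with Ca2+-free solutions to avoid desensitization. Channels fully activated with high concentrations of their agonists (AITC for TRPA1, capsaicin for TRPV1, GSK1016790A for TRPV4), then 10 μM test compound perfused with agonist. Result expressed as percentage of peak current blocked; mean ± SD.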

ORAI1/STIM1 = ORAI1/STIM1 (Homo sapiens, UniProt Q96D31+Q13586); test: Inhibition of STIM/Orai1 (unknown origin) expressed in HEK293 cells assessed as reduction in thapsigargin-induced Ca2+ influx at 10 uM in presence of Ca2+ by whole cell patch clamp method; type: cell-based; details: hek293, 10 µM
[2] = Metabolic stability in rat liver microsomes assessed as half life at […] measured up to 240 mins in presence of NADPH regeneration system by LC-MS analysis; type: ADME, Microsome
[3] = biological target: Transient receptor potential cation channel subfamily V member 1 (Rattus norvegicus) (UniProt O35433); test: Inhibition of rat TRPV1 expressed in HEK293 cells assessed as inhibition of capsaicin-induced current at 10 uM by whole cell patch-clamp method; type: cell-based; procedure, shortened: as §1
[4] = Binding affinity to human His8-MBP-TRPC3b I395V mutant expressed in baculovirus infected Sf9 cells incubated for 1 hr by LC-MS analysis
Procedure, shortened: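 Purified hTRPC3 protein incubated with compound for 1 h. Free compound removed by repeated size-exclusion chromatography. Methanol added to denature the protein and extract bound compound, which is detected by LC-MS against a prepared control. MS data collected from 2.5 min onward to keep buffer salts out.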

[5] = biological target: Transient receptor potential cation channel subfamily M member 8 (Homo sapiens) (UniProt Q7Z2W7); test: Inhibition of human TRPM8 expressed in HEK293 cells assessed as inhibition of […]-induced current at 10 uM by whole cell patch-clamp method; type: cell-based; procedure, shortened: as §1
[6] = biological target: T2, Short transient receptor potential channel 3 (Homo sapiens) (UniProt Q13507); test: Inhibition of human TRPC3 expressed in HEK293 cells assessed as inhibition of OAG-induced current at 0.001 to 10 uM by whole cell patch-clamp method; type: cell-based; details: dose 0.001-10 µM
T2 sequence (whole entry): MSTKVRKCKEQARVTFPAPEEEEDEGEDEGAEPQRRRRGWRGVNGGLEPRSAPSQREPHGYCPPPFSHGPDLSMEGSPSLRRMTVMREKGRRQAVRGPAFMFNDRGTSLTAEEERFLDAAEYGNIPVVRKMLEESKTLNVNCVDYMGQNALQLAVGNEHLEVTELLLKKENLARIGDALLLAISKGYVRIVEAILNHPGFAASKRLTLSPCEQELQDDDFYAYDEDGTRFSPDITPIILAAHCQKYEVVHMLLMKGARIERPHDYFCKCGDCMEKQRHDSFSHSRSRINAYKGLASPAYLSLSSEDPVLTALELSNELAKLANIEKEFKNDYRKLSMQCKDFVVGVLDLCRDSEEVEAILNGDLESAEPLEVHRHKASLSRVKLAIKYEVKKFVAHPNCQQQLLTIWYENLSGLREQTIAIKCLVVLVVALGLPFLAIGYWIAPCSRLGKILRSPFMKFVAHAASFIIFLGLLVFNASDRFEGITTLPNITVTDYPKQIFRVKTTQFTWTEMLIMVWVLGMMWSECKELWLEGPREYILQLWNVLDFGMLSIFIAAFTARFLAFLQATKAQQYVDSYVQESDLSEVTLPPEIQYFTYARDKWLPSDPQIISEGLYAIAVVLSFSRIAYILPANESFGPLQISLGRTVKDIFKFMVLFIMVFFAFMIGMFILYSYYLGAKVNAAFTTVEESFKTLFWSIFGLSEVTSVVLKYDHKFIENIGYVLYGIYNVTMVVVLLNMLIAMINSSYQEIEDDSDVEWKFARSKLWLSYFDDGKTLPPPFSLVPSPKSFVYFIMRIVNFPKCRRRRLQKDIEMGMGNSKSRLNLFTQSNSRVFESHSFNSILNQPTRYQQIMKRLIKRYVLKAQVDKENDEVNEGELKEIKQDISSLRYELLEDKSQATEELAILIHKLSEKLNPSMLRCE
Procedure, shortened: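 Whole-cell recordings of hTRPC3 expressed in HEK293 cells, channel activated by 1-oleoyl-2-acetyl-sn-glycerol (membrane-permeable diacylglycerol analogue) instead of GSK1702934A. Inhibitor at a range of concentrations co-perfused with agonist to build a dose–response profile.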

[7] = Metabolic stability in mouse liver microsomes assessed as half life at […] measured up to 240 mins in presence of NADPH regeneration system by LC-MS analysis; type: ADME, Microsome
[8] = biological target: T2, Short transient receptor potential channel 3 (Homo sapiens); test: Inhibition of human TRPC3 expressed in HEK293 cells assessed as inhibition of GSK170-induced current at 10 uM in absence of extracellular calcium by whole cell patch-clamp method relative to control; type: cell-based
Procedure, shortened: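 Human TRPC3 transiently expressed in HEK293 cells; whole-cell patch clamp with Ca2+-free solutions. Channel activated by GSK1702934A, then test compound at 10 μM perfused with the agonist. Inhibition expressed as percentage of the agonist-evoked current; mean ± SD, n cells per compound.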

Sequence of ORAI1/STIM1 (Q96D31 whole entry): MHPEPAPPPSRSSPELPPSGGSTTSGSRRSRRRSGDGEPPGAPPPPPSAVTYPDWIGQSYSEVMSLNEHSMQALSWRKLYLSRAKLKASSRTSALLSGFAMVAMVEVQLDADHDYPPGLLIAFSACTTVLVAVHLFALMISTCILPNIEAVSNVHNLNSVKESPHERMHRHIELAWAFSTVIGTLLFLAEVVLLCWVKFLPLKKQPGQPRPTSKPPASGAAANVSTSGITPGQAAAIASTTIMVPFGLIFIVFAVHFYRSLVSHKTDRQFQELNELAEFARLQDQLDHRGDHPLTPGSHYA
Sequence of ORAI1/STIM1 (Q13586 whole entry): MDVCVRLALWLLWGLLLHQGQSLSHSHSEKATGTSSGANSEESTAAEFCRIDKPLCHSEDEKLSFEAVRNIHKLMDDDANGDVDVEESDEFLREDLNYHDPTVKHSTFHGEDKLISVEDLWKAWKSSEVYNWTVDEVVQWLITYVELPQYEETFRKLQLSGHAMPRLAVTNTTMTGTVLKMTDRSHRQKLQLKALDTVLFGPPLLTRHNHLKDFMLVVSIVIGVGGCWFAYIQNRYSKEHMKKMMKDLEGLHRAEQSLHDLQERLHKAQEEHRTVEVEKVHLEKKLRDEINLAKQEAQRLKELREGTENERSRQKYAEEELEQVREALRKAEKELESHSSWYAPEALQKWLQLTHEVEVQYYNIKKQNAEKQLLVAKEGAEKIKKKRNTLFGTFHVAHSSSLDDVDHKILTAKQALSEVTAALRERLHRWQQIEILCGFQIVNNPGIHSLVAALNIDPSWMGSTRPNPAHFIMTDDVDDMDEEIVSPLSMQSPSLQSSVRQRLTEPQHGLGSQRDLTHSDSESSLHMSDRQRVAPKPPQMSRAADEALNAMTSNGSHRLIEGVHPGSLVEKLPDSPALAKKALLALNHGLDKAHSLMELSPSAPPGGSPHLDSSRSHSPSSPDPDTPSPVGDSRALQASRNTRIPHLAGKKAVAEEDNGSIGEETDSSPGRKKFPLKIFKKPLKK
Sequence of Transient receptor potential cation channel subfamily V member 1 (Rattus norvegicus) (O35433 whole entry): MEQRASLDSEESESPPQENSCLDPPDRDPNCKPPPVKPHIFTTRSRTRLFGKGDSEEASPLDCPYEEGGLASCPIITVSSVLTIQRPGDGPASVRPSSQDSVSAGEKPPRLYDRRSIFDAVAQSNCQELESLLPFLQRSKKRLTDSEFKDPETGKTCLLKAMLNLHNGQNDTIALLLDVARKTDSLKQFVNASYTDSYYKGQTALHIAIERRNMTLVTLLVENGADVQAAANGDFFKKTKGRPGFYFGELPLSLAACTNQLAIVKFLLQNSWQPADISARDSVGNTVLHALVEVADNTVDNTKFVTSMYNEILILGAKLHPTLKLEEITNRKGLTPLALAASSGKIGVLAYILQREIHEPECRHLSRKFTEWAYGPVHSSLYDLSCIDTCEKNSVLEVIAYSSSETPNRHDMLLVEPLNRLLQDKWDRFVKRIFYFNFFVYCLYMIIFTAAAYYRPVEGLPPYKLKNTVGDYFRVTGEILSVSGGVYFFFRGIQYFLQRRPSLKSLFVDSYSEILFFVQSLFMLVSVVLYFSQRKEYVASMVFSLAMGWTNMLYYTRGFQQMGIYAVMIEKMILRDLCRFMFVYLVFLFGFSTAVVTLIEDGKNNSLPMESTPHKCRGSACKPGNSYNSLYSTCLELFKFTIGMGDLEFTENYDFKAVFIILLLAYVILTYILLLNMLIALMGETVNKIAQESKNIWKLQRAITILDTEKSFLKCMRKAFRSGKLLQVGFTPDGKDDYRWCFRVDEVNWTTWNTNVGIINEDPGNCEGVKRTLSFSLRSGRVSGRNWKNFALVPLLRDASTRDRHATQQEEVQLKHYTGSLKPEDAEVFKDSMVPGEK
Sequence of Transient receptor potential cation channel subfamily M member 8 (Homo sapiens) (Q7Z2W7 whole entry, looked up): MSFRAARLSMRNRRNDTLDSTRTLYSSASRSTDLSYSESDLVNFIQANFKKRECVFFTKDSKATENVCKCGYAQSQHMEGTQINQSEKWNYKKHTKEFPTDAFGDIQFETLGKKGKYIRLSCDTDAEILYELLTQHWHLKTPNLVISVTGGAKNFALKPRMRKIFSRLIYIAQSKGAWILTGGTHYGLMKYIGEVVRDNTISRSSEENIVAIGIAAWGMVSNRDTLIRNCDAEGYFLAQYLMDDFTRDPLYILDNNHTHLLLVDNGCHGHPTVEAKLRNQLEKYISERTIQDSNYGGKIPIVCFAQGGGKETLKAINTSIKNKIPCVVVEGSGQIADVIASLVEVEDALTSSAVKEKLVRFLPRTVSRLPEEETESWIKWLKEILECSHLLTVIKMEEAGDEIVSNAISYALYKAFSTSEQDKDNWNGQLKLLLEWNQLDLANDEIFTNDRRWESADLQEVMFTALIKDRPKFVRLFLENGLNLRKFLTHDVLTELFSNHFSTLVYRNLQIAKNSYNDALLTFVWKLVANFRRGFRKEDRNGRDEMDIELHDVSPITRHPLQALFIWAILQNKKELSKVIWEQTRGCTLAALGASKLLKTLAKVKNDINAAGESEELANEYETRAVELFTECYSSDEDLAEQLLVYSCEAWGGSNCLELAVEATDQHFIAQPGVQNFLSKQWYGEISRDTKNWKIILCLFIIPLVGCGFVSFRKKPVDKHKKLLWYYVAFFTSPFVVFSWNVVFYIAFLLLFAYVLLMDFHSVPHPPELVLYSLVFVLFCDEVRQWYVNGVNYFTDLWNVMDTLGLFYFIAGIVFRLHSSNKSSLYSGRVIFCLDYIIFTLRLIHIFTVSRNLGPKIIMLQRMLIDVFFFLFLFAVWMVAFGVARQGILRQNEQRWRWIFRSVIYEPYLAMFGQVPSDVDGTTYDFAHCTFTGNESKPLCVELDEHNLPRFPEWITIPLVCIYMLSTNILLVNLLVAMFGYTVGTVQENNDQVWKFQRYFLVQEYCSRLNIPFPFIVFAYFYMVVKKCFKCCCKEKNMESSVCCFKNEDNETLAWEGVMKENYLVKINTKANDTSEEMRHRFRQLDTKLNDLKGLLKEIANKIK

SMILES: CCNC(=O)c1cnn(-c2ccc(-n3ccc(Cl)c(Cl)c3=O)cc2)c1C(F)(F)F
- inhibition [1]: 26%
- inhibition (INH) (ORAI1/STIM1): Active
- half-life [2]: > 4 h
- inhibition [3]: inactive
- Activity [4]: Active
- inhibition [5]: inactive
- inhibition [6]: Active
- half-life [7]: > 4 h
- inhibition [8]: 89%
